By IC50 is commonly meant the midpoint of a concentration-inhibition curve. A lower IC50 goes with inhibition by little substance.

In brackets after ≈: the same amount, converted by molar mass. Activity calls are given as the source filed them. The rule behind the calls is not given here.

Data on 17 compounds can be found in ChEMBL document CHEMBL3351261, “Induction of intrinsic apoptosis pathway in colon cancer HCT-116 cells by novel 2-substituted-5,6,7,8-tetrahydronaphthalene derivatives” (Eur J Med Chem, 2014).

One experiment concerns HepG2. The experiment is described as follows: Cytotoxicity against human HepG2 cells after 48 hrs by MTT method. The conditions noted are these: HepG2, 48 h. The format is functional, cell-based.
A further experiment has as its system HeLa. The experiment is described as follows: Cytotoxicity against human HeLa cells after 48 hrs by MTT method. The format is functional, cell-based. In general terms: Tetrazolium assays rely on reduction of a dye to a coloured formazan, in cell work by metabolically active cells.
Experiment [1] in a line: Cytotoxicity against human HCT116 cells after 48 hrs by MTT method. The format is functional, cell-based. The conditions noted are these: HCT-116, 48 h.
In the next experiment the test system is MCF7. In words: Cytotoxicity against human MCF7 cells after 48 hrs by MTT method. The format is functional, cell-based. The conditions noted are these: MCF7, 48 h.
In experiment [2] the test system is HCT-116. The experiment is described as follows: Induction of apoptosis in human HCT116 cells at IC50 by acridine orange/ethidium bromide staining-based fluorescence microscopy. The format is functional. Put shortly:
(§1)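 Treated and untreated HCT-116 cells were stained with acridine orange/ethidium bromide (each 100 µg/ml mix in PBS) and examined under fluorescence microscopy, blinded. Cells with yellow condensed or fragmented nuclei were counted as apoptotic; bright orange chromatin in round nuclei was counted as necrotic. Each is reported as % of the dead-cell population.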

For experiment [3], the system named is HCT-116. In words: Induction of necrosis in human HCT116 cells at IC50 by acridine orange/ethidium bromide staining-based fluorescence microscopy. The format is functional. The essentials: as §1
For experiment [4], the system named is HCT-116. The experiment is described as follows: Induction of DNA fragmentation in human HCT116 cells at IC50 after 30 mins relative to control. The format is functional. Put shortly:
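HCT-116 cells, treated or untreated, were resuspended in TE buffer (10 mM Tris, 1 mM EDTA, pH 8.0) and lysed 30 min in 5 mM Tris, 20 mM EDTA, 0.5% Triton X-100, pH 8.0. Fragmented DNA (supernatant) was separated from intact chromatin (pellet) by centrifugation and quantified with diphenylamine reagent. % fragmentation = supernatant DNA / pellet DNA; three measurements, mean ± SD.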

In experiment [5] the test system is HCT-116. The experiment is described as follows: Induction of apoptosis in human HCT116 cells assessed as reduction of mitochondrial membrane potential after 2 hrs by JC-1 staining-based fluorescence assay. The format is functional, cell-based. The essentials: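 HCT-116 cells in 96-well plates were preloaded with 10 µg/ml JC-1 in HBSS for 30 min at 37 °C, then incubated with or without compound for 2 h at 37 °C. The 590/527 nm emission ratio was read at zero time and at 2 h and expressed as % of the zero-time reading. CCCP served as positive control; mean of three readings ± SD.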

In experiment [6] the test system is HCT-116. In words: Induction of apoptosis in human HCT116 cells assessed as cytochrome C accumulation by immunoblotting analysis. The format is functional, cell-based. Put shortly: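 HCT-116 cells were lysed in ice-cold buffer (pH 7.4) with NP40, Triton X-100 and protease/phosphatase inhibitors, then cleared at 14,000× g for 15 min at 4 °C; protein was measured by BCA. Soluble protein (20 µg) was dot-blotted on nitrocellulose and probed for cytochrome c, detected with HRP anti-goat antibody and OPD. Dot colour intensity is given as mean % of three replicates.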
On the technique in general: Immunoblotting shows a protein as a band on a membrane.

Experiment [7] relates to HCT-116. In words: Induction of apoptosis in human HCT116 cells assessed as increase in total caspase level relative to control. The format is functional, cell-based. Put shortly: (§2)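 HCT-116 cells, treated or untreated, were lysed (pH 7.4) and cleared at 14,000× g, 15 min, 4 °C. Kit-based read-outs: total caspases via Red-VAD-FMK fluorescence (Ex 540/Em 570 nm); caspase-3 colorimetric at 405 nm; caspase-9 via LEHD-pNA cleavage, pNA at 405 nm. Results are fold over untreated cells.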

Experiment [8] relates to HCT-116. The experiment is described as follows: Induction of apoptosis in human HCT116 cells assessed as increase in caspase-3 level relative to control. The format is functional, cell-based. The essentials: as §2
Experiment [9] deals with HCT-116. In words: Induction of apoptosis in human HCT116 cells assessed as increase in caspase-9 level relative to control. The format is functional, cell-based. Put shortly: as §2

For the compound `O=C(c1ccc2c(c1)CCCC2)c1coc2ccc(O)cc12`, the IC50 with HepG2 stood at 39.2 µg/mL (≈ 134 µM); in the experiment on HeLa it was 41.6 µg/mL (≈ 142 µM); in [1] it was 9.5 µg/mL (≈ 32.5 µM); in the experiment on MCF7, 40.3 µg/mL (≈ 138 µM). Besides, the Activity with HCT-116 [2] came out at 77%; with HCT-116 [3], 0%. In the experiment with HCT-116 [4], the outcome was Active. Further, in the experiment with HCT-116 [5], the result was inactive.
Consider `c1cc(-c2ccc3c(c2)CCCC3)n2ncnc2n1`, for which the IC50 with HepG2 was 15.9 µg/mL (≈ 63.5 µM); in the experiment with HeLa, 21.8 µg/mL (≈ 87.1 µM); in [1] it was 2.1 µg/mL (≈ 8.39 µM); with MCF7, 48.2 µg/mL (≈ 193 µM). The Activity in the experiment on HCT-116 [2] is on record as 77%; in the experiment with HCT-116 [3], 0%. For the same compound, the outcome with HCT-116 [4], in the experiment on HCT-116 [5], in the experiment on HCT-116 [6], with HCT-116 [7] and in the experiment with HCT-116 [8] was Active. Further, the outcome in the experiment on HCT-116 [9] was inactive.
In the case of `CC(=O)O[C@H]1C(=O)[C@@]2(C)[C@H]([C@H](OC(=O)c3ccccc3)[C@]3(O)C[C@H](OC(=O)[C@H](O)[C@@H](NC(=O)c4ccccc4)c4ccccc4)C(C)=C1C3(C)C)[C@]1(OC(C)=O)CO[C@@H]1C[C@@H]2O` [PACLITAXEL], the IC50 in the experiment with HepG2 came to 0.59 µg/mL (≈ 0.691 µM); in the experiment on HeLa, 0.47 µg/mL (≈ 0.55 µM); in experiment [1], 0.38 µg/mL (≈ 0.445 µM); with MCF7 it was 0.61 µg/mL (≈ 0.714 µM). The compound also displayed an Activity in the experiment on HCT-116 [4] of 44%.
For the compound `COc1ccc(N/C=C\C(=O)c2ccc3c(c2)CCCC3)cc1`, the half-inhibitory concentration (IC50) in the experiment on HepG2 amounted to 31.8 µg/mL (≈ 103 µM); with HeLa it was 46.1 µg/mL (≈ 150 µM); in [1] it was 31.8 µg/mL (≈ 103 µM); in the experiment on MCF7 it was 43.1 µg/mL (≈ 140 µM).
As for `O=c1[nH]c(=S)[nH]c2nccc(-c3ccc4c(c3)CCCC4)c12`, the IC50 in the experiment on HepG2 came to 27 µg/mL (≈ 87.3 µM); in the experiment with HeLa it was 25.3 µg/mL (≈ 81.8 µM); in [1] it was 0.49 µg/mL (≈ 1.58 µM); in the experiment on MCF7 it was 18.2 µg/mL (≈ 58.8 µM). Further, the Activity came out at 77% in the experiment with HCT-116 [2] and 0% in the experiment with HCT-116 [3]. Moreover, the result in the experiment on HCT-116 [4], in the experiment on HCT-116 [5], in the experiment with HCT-116 [6], in the experiment with HCT-116 [7], with HCT-116 [8] and in the experiment on HCT-116 [9] was Active.
On to `CN(C)/C=C/C(=O)c1ccc2c(c1)CCCC2`, for which the 50% inhibitory concentration (IC50) was 22.3 µg/mL (≈ 97.2 µM) in the experiment with HepG2, 33.4 µg/mL (≈ 146 µM) in the experiment with HeLa, 18.9 µg/mL (≈ 82.4 µM) in experiment [1] and 29.3 µg/mL (≈ 128 µM) with MCF7.
With `O=C(c1ccc2c(c1)CCCC2)c1coc2c1cc(O)c1ccccc12`, the 50% inhibitory concentration (IC50) with HepG2 is 31.7 µg/mL (≈ 92.6 µM); in the experiment with HeLa it was 40.5 µg/mL (≈ 118 µM); in experiment [1], 36.2 µg/mL (≈ 106 µM); with MCF7, 48.7 µg/mL (≈ 142 µM).
On the same counts, the results for `O=C(/C=C\Nc1ccccc1)c1ccc2c(c1)CCCC2` are 19.9 µg/mL (≈ 71.7 µM), 30.6 µg/mL (≈ 110 µM), 41.6 µg/mL (≈ 150 µM) and 32.2 µg/mL (≈ 116 µM).
On the same counts, the results for `c1ccc(-c2cc3nccc(-c4ccc5c(c4)CCCC5)n3n2)cc1` are 37.6 µg/mL (≈ 116 µM), 36.2 µg/mL (≈ 111 µM), 26.7 µg/mL (≈ 82 µM) and 19.9 µg/mL (≈ 61.2 µM).
Take `O=C(/C=C/N1CCOCC1)c1ccc2c(c1)CCCC2`: the half-maximal inhibitory concentration (IC50) in the experiment on HepG2 was 18.2 µg/mL (≈ 67.1 µM); in the experiment on HeLa, 41.2 µg/mL (≈ 152 µM); in experiment [1], 7.2 µg/mL (≈ 26.5 µM); in the experiment on MCF7 it was 38.6 µg/mL (≈ 142 µM). Further, the Activity in the experiment with HCT-116 [2] is 77%; in the experiment on HCT-116 [3] it was 0%. The outcome in the experiment on HCT-116 [4] was Active. The result in the experiment on HCT-116 [5] was inactive.
For the compound `CC(=O)Nc1ccc(-c2ccc3c(c2)CCCC3)oc1=O`, the half-maximal inhibitory concentration (IC50) in the experiment with HepG2 came out at 45.3 µg/mL (≈ 160 µM); in the experiment on HeLa, 30.4 µg/mL (≈ 107 µM); in experiment [1] it was 8.4 µg/mL (≈ 29.6 µM); in the experiment with MCF7, 20.9 µg/mL (≈ 73.8 µM). In addition, the figures for the Activity in the experiment with HCT-116 [2] and with HCT-116 [3] were 77% and 0%, respectively. In addition, the outcome with HCT-116 [4] and in the experiment with HCT-116 [9] was Active. Also, the outcome in the experiment with HCT-116 [8] was inactive.
As for `O=C(/C=C\Nc1ccc(Cl)cc1)c1ccc2c(c1)CCCC2`, the half-maximal inhibitory concentration (IC50) came out at 30.3 µg/mL (≈ 97.2 µM) in the experiment on HepG2, 19.9 µg/mL (≈ 63.8 µM) in the experiment on HeLa, 7.9 µg/mL (≈ 25.3 µM) in experiment [1] and 28.7 µg/mL (≈ 92 µM) in the experiment on MCF7. The Activity in the experiment on HCT-116 [2] was determined as 77%; with HCT-116 [3], 0%. For the same compound, the result in the experiment on HCT-116 [4] was Active. In the experiment on HCT-116 [5], the result was inactive.
Regarding `O=C(/C=C\Nc1ccc([N+](=O)[O-])cc1)c1ccc2c(c1)CCCC2`, the IC50 in the experiment on HepG2 was 27.4 µg/mL (≈ 85 µM); in the experiment on HeLa, 48.4 µg/mL (≈ 150 µM); in [1], 6.8 µg/mL (≈ 21.1 µM); with MCF7, 28.5 µg/mL (≈ 88.4 µM). The results for the Activity in the experiment on HCT-116 [2] and in the experiment on HCT-116 [3] were 77% and 0%, respectively. Further, the outcome with HCT-116 [4], in the experiment on HCT-116 [6] and in the experiment on HCT-116 [7] was Active.
Consider `O=c1[nH]c(=O)c2c(-c3ccc4c(c3)CCCC4)ccnc2[nH]1`, for which the 50% inhibitory concentration (IC50) with HepG2 amounted to 39.9 µg/mL (≈ 136 µM); in the experiment on HeLa, 29.1 µg/mL (≈ 99.2 µM); in experiment [1], 18.6 µg/mL (≈ 63.4 µM); in the experiment with MCF7 it was 24.4 µg/mL (≈ 83.2 µM).
The corresponding values for `Cc1ccc(N/C=C\C(=O)c2ccc3c(c2)CCCC3)cc1` are 42.7 µg/mL (≈ 147 µM), 28.7 µg/mL (≈ 98.5 µM), 42.1 µg/mL (≈ 144 µM) and 43.6 µg/mL (≈ 150 µM).
As to `O=C(/C=C/N1CCCCC1)c1ccc2c(c1)CCCC2`, the half-maximal inhibitory concentration (IC50) worked out at 39.1 µg/mL (≈ 145 µM) with HepG2, 35.6 µg/mL (≈ 132 µM) in the experiment on HeLa, 35.4 µg/mL (≈ 131 µM) in experiment [1] and 41.1 µg/mL (≈ 153 µM) with MCF7.
As for `O=C(Nc1ccc(-c2ccc3c(c2)CCCC3)oc1=O)c1ccccc1`, the IC50 was 29.3 µg/mL (≈ 84.8 µM) with HepG2, 38.3 µg/mL (≈ 111 µM) with HeLa, 47.7 µg/mL (≈ 138 µM) in experiment [1] and 27.5 µg/mL (≈ 79.6 µM) with MCF7. Besides, the outcome with HCT-116 [6] and with HCT-116 [7] was Active.
